ChEMBL document CHEMBL1155083, “Piperazine sulfonamides as potent, selective, and orally available 11beta-hydroxysteroid dehydrogenase type 1 inhibitors with efficacy in the rat cortisone-induced hyperinsulinemia model” (J Med Chem, 2008)
Active and inactive are the calls of the source. The calls are words filed in the database; no cut-off is given here.

Key:
[1] = target: 11-beta-hydroxysteroid dehydrogenase 1 (Homo sapiens, UniProt P28845); test: Inhibition of human 11betaHSD1 expressed in CHO cells by cell based assay
11-beta-hydroxysteroid dehydrogenase 1 (Homo sapiens, UniProt P28845), sequence (P28845 whole entry): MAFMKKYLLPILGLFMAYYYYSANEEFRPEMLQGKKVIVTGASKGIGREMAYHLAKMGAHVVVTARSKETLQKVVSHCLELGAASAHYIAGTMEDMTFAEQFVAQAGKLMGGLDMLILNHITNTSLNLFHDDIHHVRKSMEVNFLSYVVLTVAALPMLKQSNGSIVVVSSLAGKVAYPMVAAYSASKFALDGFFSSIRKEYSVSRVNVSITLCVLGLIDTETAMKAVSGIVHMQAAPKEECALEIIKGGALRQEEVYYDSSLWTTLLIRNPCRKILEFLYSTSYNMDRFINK

[2] = target: T1, 11-beta-hydroxysteroid dehydrogenase 1 (Mus musculus, UniProt P50172); test: Inhibition of mouse 11betaHSD1 expressed in CHO cells by cell based assay
T1 sequence (P50172 whole entry): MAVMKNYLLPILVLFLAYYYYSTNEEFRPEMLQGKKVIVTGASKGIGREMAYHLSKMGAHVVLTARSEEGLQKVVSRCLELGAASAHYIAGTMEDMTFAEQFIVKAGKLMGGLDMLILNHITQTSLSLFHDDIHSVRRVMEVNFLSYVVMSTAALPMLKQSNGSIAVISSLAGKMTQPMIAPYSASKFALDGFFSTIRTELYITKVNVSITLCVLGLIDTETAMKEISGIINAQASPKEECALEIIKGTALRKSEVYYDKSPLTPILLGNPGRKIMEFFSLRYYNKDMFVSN

[3] = target: T1, 11-beta-hydroxysteroid dehydrogenase 1; test: Inhibition of C57BL/6 mouse 11betaHSD1 in presence of human serum
[4] = target: T2, 11-beta-hydroxysteroid dehydrogenase type 2 (Homo sapiens) (UniProt P80365); test: Inhibition of 11betaHSD2 at 100 uM by cell based assay
T2 sequence (whole entry): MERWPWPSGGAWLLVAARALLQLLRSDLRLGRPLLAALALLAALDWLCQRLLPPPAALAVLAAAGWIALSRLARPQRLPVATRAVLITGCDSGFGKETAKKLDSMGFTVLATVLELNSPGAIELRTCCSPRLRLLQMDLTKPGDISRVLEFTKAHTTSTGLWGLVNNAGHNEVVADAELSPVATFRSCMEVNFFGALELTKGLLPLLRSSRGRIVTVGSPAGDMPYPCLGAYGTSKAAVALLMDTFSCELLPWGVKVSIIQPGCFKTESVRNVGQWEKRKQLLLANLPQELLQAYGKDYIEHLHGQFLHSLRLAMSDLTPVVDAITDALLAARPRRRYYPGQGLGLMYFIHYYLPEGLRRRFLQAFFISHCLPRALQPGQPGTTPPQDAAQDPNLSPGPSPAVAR

[5] = Metabolic stability assessed as half life in mouse liver microsomes
[6] = Metabolic stability assessed as half life in human liver microsomes
[7] = Clearance in mouse at 2 mg/kg, iv; assay type: ADME, organism-based; set-up: dose 2 mg/kg, route intravenous; conditions: in vivo
[8] = Oral bioavailability in mouse at 30 mg/kg; assay type: ADME, organism-based; conditions: in vivo
[9] = tested on: Mus musculus; test: Ex vivo inhibition of 11betaHSD1 in C57BL/6 mouse assessed as conversion of [3H]cortisone to [3H]cortisole in liver at 30 mg/kg, po; assay type: functional; conditions: C57BL/6, Liver
How it was run: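 Mice dosed orally; sacrificed 5 h after dosing. Liver samples taken and 11β-HSD1 conversion of cortisone to cortisol measured; percent inhibition reported.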

[10] = Cmax in Sprague-Dawley rat at 30 mg/kg, po; assay type: ADME, organism-based; set-up: dose 30 mg/kg, route oral; conditions: in vivo
How it was run: (§1)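 Oral PK in rats; single dose 30 mg/kg by gavage, formulated in 0.5% methyl cellulose/2% Tween; plasma exposure reported as Cmax (ng/mL) and AUC (ng·h/mL).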

[11] = AUC in Sprague-Dawley rat at 30 mg/kg, po; assay type: ADME, organism-based; set-up: dose 30 mg/kg, route oral; conditions: plasma; how it was run: as §1
[12] = tested on: Rattus norvegicus; test: Ex vivo inhibition of 11betaHSD1 in Sprague-Dawley rat assessed as conversion of [3H]cortisone to [3H]cortisole in liver at 30 mg/kg, po after 2 hrs; assay type: functional
[13] = tested on: Rattus norvegicus; test: Effect on cortisone-induced Sprague-Dawley rat hyperinsulinemia model assessed as reduction in insulin at 30 mg/kg, bid after 7 days; assay type: functional; set-up: scale not given: the % may be the effect or the level left
How it was run: (§2)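 Male SD rats given cortisone in drinking water (2 mg/mL); inhibitors dosed orally b.i.d. for 7 days. On day 7, body weight, food intake, liquid consumption, plasma glucose and serum insulin were measured; insulin reduction expressed as percent.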

[14] = target: 11-beta-hydroxysteroid dehydrogenase 1 (Rattus norvegicus, UniProt P16232); test: Inhibition of rat 11betaHSD1
11-beta-hydroxysteroid dehydrogenase 1 (Rattus norvegicus, UniProt P16232), sequence (P16232 whole entry): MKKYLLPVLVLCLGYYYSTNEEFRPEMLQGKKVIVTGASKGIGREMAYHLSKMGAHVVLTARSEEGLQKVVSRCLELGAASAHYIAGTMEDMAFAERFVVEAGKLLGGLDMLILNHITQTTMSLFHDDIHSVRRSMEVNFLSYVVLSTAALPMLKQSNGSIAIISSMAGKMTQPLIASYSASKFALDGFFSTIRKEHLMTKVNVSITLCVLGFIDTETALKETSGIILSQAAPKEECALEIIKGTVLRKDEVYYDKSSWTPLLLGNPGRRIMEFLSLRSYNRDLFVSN
How it was run: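 Potency against rat enzyme measured in a cell-based assay using CHO cells expressing rat 11β-HSD1; IC50 reported.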

[15] = species on record: Rattus norvegicus; test: Effect on glucose level in cortisone-induced Sprague-Dawley rat hyperinsulinemia model; assay type: functional, organism-based; how it was run: as §2
[16] = tested on: Rattus norvegicus; test: Effect on cortisone-induced Sprague-Dawley rat hyperinsulinemia model assessed as reduction in insulin at 60 mg/kg, bid after 7 days; assay type: functional; set-up: scale not given: the % may be the effect or the level left; how it was run: as §2
[17] = tested on: Mus musculus; test: Ex vivo inhibition of 11betaHSD1 in C57BL/6 mouse assessed as conversion of [3H]cortisone to [3H]cortisole in liver at 10 mg/kg, po; assay type: functional; conditions: C57BL/6, Liver

SMILES | IC50 [1] | IC50 [2] | IC50 [3] | Activity [4] | half-life [5] | other results
C[C@@H]1CN(c2ccc(F)cc2C(F)(F)F)CCN1S(=O)(=O)c1cccc(N2CC[C@H](O)C2)c1 | 28 nM | 20 nM | 41 nM | inactive |  | 
C[C@@H]1CN(c2ccc(F)cc2C(F)(F)F)CCN1S(=O)(=O)c1cccc(-n2ccnc2)c1 | 74 nM | 11 nM | 73 nM | inactive |  | 
C[C@@H]1CN(c2ncccc2Cl)[C@@H](C)CN1S(=O)(=O)c1ccc(Cl)c(Cl)c1 (relative stereo) | 1600 nM | 4700 nM |  | inactive | 2 min | half-life [6]: 3 min
C[C@@H]1CN(c2ccc(F)cc2C(F)(F)F)CCN1S(=O)(=O)c1cccc(N2CC[C@@H](O)C2)c1 | 10 nM | 12 nM | 13 nM | inactive |  | 
C[C@@H]1CN(c2ccc(F)cc2C(F)(F)F)CCN1S(=O)(=O)c1cccc(-n2cccn2)c1 | 13 nM | 12 nM | 100 nM | inactive |  | 
CCNC(=O)N1CCN(c2cccc(S(=O)(=O)N3CCN(c4ccc(F)cc4C(F)(F)F)C[C@H]3C)c2)CC1 | 370 nM | 12 nM | 220 nM | inactive |  | 
COC(=O)N1CCN(c2cccc(S(=O)(=O)N3CCN(c4ccc(F)cc4C(F)(F)F)C[C@H]3C)c2)CC1 | 330 nM | 11 nM | 220 nM | inactive |  | 
C[C@@H]1CN(c2ccc(F)cc2C(F)(F)F)CCN1S(=O)(=O)c1cccc(N2CCOCC2)c1 | 13 nM | 11 nM | 56 nM | inactive |  | 
C[C@@H]1CN(c2ccc(F)cc2C(F)(F)F)CCN1S(=O)(=O)c1cccc(N2CCNCC2)c1 | > 10000 nM | 160 nM | 190 nM | inactive |  | 
C[C@@H]1CN(c2ccc(F)cc2C(F)(F)F)CCN1S(=O)(=O)c1cccc(OC(C)(C)C(=O)O)c1 | 300 nM | 37 nM | 130 nM | inactive | > 30 min | clearance [7]: 25 mL/min/kg; bioavailability [8]: 100%; inhibition in vivo at 30 mg/kg [9]: 38%; Cmax [10]: 9180 ng/mL; AUC [11]: 51100 ng·h/mL; inhibition in vivo at 30 mg/kg [12]: 35%; Activity [13]: 30%; IC50 [14]: 110 nM; Activity [15]: inactive
C[C@@H]1CN(c2ccc(F)cc2C(F)(F)F)CCN1S(=O)(=O)c1cccc(N2CCC(C(N)=O)C2)c1 (stereo partly drawn) | 32 nM | 11 nM | 14 nM | inactive |  | 
CC(C)N1CCN(c2cccc(S(=O)(=O)N3CCN(c4ccc(F)cc4C(F)(F)F)C[C@H]3C)c2)CC1 | 490 nM | 150 nM | 250 nM | inactive |  | 
C[C@@H]1CN(c2ccc(F)cc2C(F)(F)F)CCN1S(=O)(=O)c1cccc(N2CCC(C(=O)O)C2)c1 (stereo partly drawn) | 160 nM | 10 nM | 90 nM | inactive | > 30 min | clearance [7]: 55 mL/min/kg; bioavailability [8]: 100%; inhibition in vivo at 30 mg/kg [9]: 36%
O=S(=O)(c1ccc(Cl)c(Cl)c1)N1CCN(c2ccc(F)cc2C(F)(F)F)CC1 | 68 nM | 250 nM |  | inactive | 8 min | half-life [6]: 12 min
C[C@@H]1CN(c2ccccc2C(F)(F)F)CCN1S(=O)(=O)c1ccc(Cl)c(Cl)c1 | 10 nM | 10 nM |  | inactive | 3 min | half-life [6]: 5 min
C[C@@H]1CN(c2ccc(F)cc2C(F)(F)F)CCN1S(=O)(=O)c1cccc(N2CCN(C)CC2)c1 | 21 nM | 12 nM | 28 nM | inactive | 15 min | clearance [7]: 36 mL/min/kg; bioavailability [8]: 79%; inhibition in vivo at 30 mg/kg [9]: 45%; Cmax [10]: 246 ng/mL; AUC [11]: 2280 ng·h/mL; inhibition in vivo at 30 mg/kg [12]: 32%; Activity [16]: 11%; IC50 [14]: 42 nM; Activity [15]: inactive
O=C1CN(c2ncccc2C(F)(F)F)CCN1S(=O)(=O)c1ccc(Cl)c(Cl)c1 | 500 nM | > 10000 nM |  | inactive | 6 min | half-life [6]: 2 min
O=S(=O)(c1ccc(Cl)c(Cl)c1)N1CCN(c2ccccc2C(F)(F)F)CC1 | 52 nM | 420 nM |  | inactive | 3 min | half-life [6]: 4 min
C[C@@H]1CN(c2ccc(F)cc2C(F)(F)F)CCN1S(=O)(=O)c1cccc(N2CCCCC2)c1 | 15 nM | 10 nM | 67 nM | inactive |  | 
C[C@@H]1CN(c2ccc(F)cc2C(F)(F)F)CCN1S(=O)(=O)c1cccc(N2CCC(O)C2)c1 (stereo partly drawn) | 10 nM | 13 nM | 11 nM | inactive | 11 min | clearance [7]: 54 mL/min/kg; bioavailability [8]: 9%; inhibition in vivo at 30 mg/kg [9]: 47%; Cmax [10]: 185 ng/mL; AUC [11]: 1040 ng·h/mL; inhibition in vivo at 30 mg/kg [12]: 62%; Activity [16]: 19%; IC50 [14]: 13 nM; Activity [15]: inactive
COC(=O)C1CCN(c2cccc(S(=O)(=O)N3CCN(c4ccc(F)cc4C(F)(F)F)C[C@H]3C)c2)C1 (stereo partly drawn) | 11 nM | 10 nM | 55 nM | inactive |  | 
C[C@@H]1CN(c2ccc(F)cc2C(F)(F)F)CCN1S(=O)(=O)c1cccc(N2CCCC2C(=O)O)c1 (stereo partly drawn) | 69 nM | 27 nM | 32 nM | inactive |  | 
C[C@@H]1CN(c2ccc(F)cc2C(F)(F)F)CCN1S(=O)(=O)c1cccc(-n2cncn2)c1 | 26 nM | 10 nM | 42 nM | inactive | 12 min | clearance [7]: 13 mL/min/kg; bioavailability [8]: 34%; inhibition in vivo at 10 mg/kg [17]: 44%; Cmax [10]: 149 ng/mL; AUC [11]: 1040 ng·h/mL; inhibition in vivo at 30 mg/kg [12]: 59%; Activity [16]: 34%; IC50 [14]: 81 nM; Activity [15]: inactive
O=C1CN(S(=O)(=O)c2ccc(Cl)c(Cl)c2)CCN1c1ncccc1C(F)(F)F | 9900 nM | > 10000 nM |  | inactive | 30 min | half-life [6]: 30 min
CCN1CCN(c2cccc(S(=O)(=O)N3CCN(c4ccc(F)cc4C(F)(F)F)C[C@H]3C)c2)CC1 | 30 nM | 29 nM | 45 nM | inactive |  | 
C[C@@H]1CN(c2ccc(F)cc2C(F)(F)F)CCN1S(=O)(=O)c1cccc(N2CCCC2)c1 | 61 nM | 16 nM | 56 nM | inactive |  | 
C[C@@H]1CN(c2ccc(F)cc2C(F)(F)F)CCN1S(=O)(=O)c1cccc(-n2cnnc2)c1 | 120 nM | 230 nM | 120 nM | inactive |  | 
C[C@@H]1CN(c2ncccc2Cl)C[C@H](C)N1S(=O)(=O)c1ccc(Cl)c(Cl)c1 | 1300 nM | 6900 nM |  | inactive | 3 min | half-life [6]: 6 min
O=S(=O)(c1ccc(Cl)c(Cl)c1)N1CCN(c2ncccc2C(F)(F)F)CC1 | 61 nM | 190 nM |  | inactive | 5 min | half-life [6]: 5 min
